Screening data (PubChem)
Shown are actives, neighbours in structure and some others; about 2.4% of the full set was active somewhere.
Scp1 inh: Scp-1 (human) phosphatase inhibition. Recombinant Scp1, phosphopeptide, malachite green phosphate absorbance. inhibition, % at 20 µM. 340,000 tested, 0.88% active. AID 493091;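 active = inhibition above about 50% at 20 µM, limit read from the data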
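Test system: SCP-1 phosphatase catalytic domain, residues 76-261 | Compound dosing: One concentration, 20 µM, with 1.0% DMSO | Schedule: 45 min room-temperature reaction, 5 min colour, 30 min stabiliser | Detection: Absorbance at 630 nm | Read-out basis: % inhibition of SCP-1 phosphate liberation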
DNMT1 inh: DNMT1 (human) enzyme inhibition; P26358; DNMT1 molecular beacon, Hinp1I cleavage, fluorescence; inhibition (reported as % activation of signal), % at 10 µM; 360,000 tested, 0.83% active; AID 588458; in the data active = inhibition above about 50%
SUMO1-SIM PPI: SUMO1-SIM interaction modulation; P63165; SUMO1 binding to a labelled peptide, TR-FRET, 1 h; inhibition, % at 20 µM; 360,000 tested, 0.33% active; AID 602429; in the data active = inhibition above about 37%
STEP block: STEP (human) phosphatase inhibition | recombinant STEP, OMFP fluorogenic substrate, fluorescence | inhibition, % at 20 µM | 360,000 tested, 0.25% active;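 active = inhibition at 20 µM, scaled per plate between control wells, above about 37%, limit read from the data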
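Material: STEP (striatal-enriched tyrosine phosphatase) enzyme, cell-free | Medium: 50 mM Bis-Tris pH 6.0 with 2.5 mM DTT and 0.005% Tween 20 | Read-out: Percent inhibition scaled to no-enzyme and uninhibited-enzyme controls, plate-pattern corrected | Signal: Fluorescence read at 480 nm ex / 540 nm em | Times: 20 min reaction, room temperature, in the dark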
NadD inh: inhibitors of Staphylococcus aureus NadD. 360,000 tested, 0.78% active. inhibition, % at 20 µM. AID 602399. purified NadD enzyme, colorimetric absorbance read-out; in the data active = inhibition above about 26%
LMPTP inh: blocks human LMPTP phosphatase; P24666; recombinant LMPTP-A, OMFP fluorogenic substrate, fluorescence intensity; inhibition, % at 20 µM; 360,000 tested, 0.22% active; AID 651560;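 active = compounds that cut the enzyme signal by at least half of the control window in the single-dose screen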
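Buffer or medium: Bis-Tris pH 6.0, DTT, detergent; Assay system: LMPTP-A enzyme; Quantity: 0.625 nM enzyme; Detection: endpoint fluorescence intensity; Times: 50 min dark incubation at room temperature; Controls: substrate-only low control, DMSO enzyme-plus-substrate high control; Doses: single 20 µM dose; Read-out: percent inhibition versus substrate-only and uninhibited controls; Reagent: 400 µM OMFP.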
Each line names hits and unclear results; the compound was inactive in the other large screens.

COc1ccccc1CN(C)C(=O)COC(=O)c1cc(C)oc1C	none
O=C1NN(c2cccc(Br)c2)C(=O)/C1=C/c1ccc(-c2cc([N+](=O)[O-])ccc2O)o1	Scp1 inh 99, DNMT1 inh 53, SUMO1-SIM PPI 102, STEP block 70, NadD inh 70, LMPTP inh 77
COc1c(Br)cc(Br)cc1/C=N/NC(=O)c1ccncc1	none
CCOC(=O)C1=C(C)N=c2s/c(=C/c3ccc(OCC(=O)O)cc3)c(=O)n2C1c1ccc(SC)cc1 (stereo not given)	STEP block 85.1 (no result: Scp1 inh)
COc1ccc(-c2nc3oc4cc(OC)ccc4c(=O)c3c(=O)n2Cc2ccco2)cc1	none
CC(NC(=O)C(c1ccccc1)c1ccccc1)C(=O)N1CCCCC1 (stereo not given)	none
CCCn1nc(C(=O)N(C)CC(=O)Nc2ccc(OCC)c(OCC)c2)c2ccccc2c1=O	none
CCN(c1ccc(C)c(C)c1)S(=O)(=O)c1ccc2c(c1)CCN2C(=O)CCC(=O)O	SUMO1-SIM PPI 47
Cc1ccc(C(C(=O)Nc2ccc3c(c2)OCO3)N(C)C(=O)/C=C\c2ccc3c(c2)OCO3)cc1 (stereo not given)	none
O=C(CSc1nc(C2CC2)nc2c1cnn2-c1ccccc1)Nc1c[nH]c(=O)[nH]c1=O	none
C=CCn1c(=NC(=O)c2cccs2)sc2cccc(OC)c21	none
CCc1cc(C(=O)N=Nc2c(O)[nH]c3c(Br)cc(Br)cc23)c2ccccc2n1	NadD inh 54
O=C(NCc1cccnc1)C1C2C=CC(C2)C1C(=O)Nc1cccc(C(F)(F)F)c1 (stereo not given)	SUMO1-SIM PPI 40 (no result: Scp1 inh)
COc1cc(OC)cc(C(=O)Nc2ccc(N3CCN(C(=O)c4cccs4)CC3)cc2)c1	SUMO1-SIM PPI 42
CN(/N=C/c1ccc(O)cc1O)c1nc(-c2ccccc2)cc(-c2ccccc2)n1	NadD inh 33
O=[N+]([O-])c1ccccc1S(=O)(=O)N1CCN(c2ccccc2)CC1	none
CCOC(=O)C1CCCN(C(=O)c2ccncc2)CC1 (stereo not given)	none (no result: Scp1 inh)
CC1CCN(Cc2c(C(=O)N/N=C/c3cc(Br)ccc3O)nnn2-c2nonc2N)CC1	NadD inh 33.4
O=C(CN1C(=O)CC(c2ccco2)Sc2ccccc21)NC1CCCCC1 (stereo not given)	none
COc1ccc(CNc2nc(-c3ccccc3)nc3ccccc23)cc1OC	LMPTP inh 63
CCOc1ccc(S(=O)(=O)Nc2cc(NS(=O)(=O)c3ccc(OCC)cc3)cc(C(=O)O)c2)cc1	Scp1 inh 55
O=C(NC1CCCCC1)C(C1CC1)n1c(=O)c(-c2cc3ccccc3[nH]2)nc2ccccc21 (stereo not given)	none (no result: Scp1 inh, DNMT1 inh, STEP block, NadD inh)
Cc1cccc(NNC(=O)c2c(F)cccc2Cl)c1	none
O=c1c2ccccc2sn1-c1ccc(F)cc1	Scp1 inh 81
COc1cc(-c2ccc3oc(-c4ccsc4)cc(=O)c3c2)cc(OC)c1OC	none
Cc1nc2c(C(=O)NCCC(C)C)c[nH]n2c(=O)c1Cc1ccccc1F	NadD inh 30
Nc1nnc(CC(=O)N/N=C/c2ccc(-c3ccc(F)cc3)o2)s1	none
C=C(C)CNC(=S)N1CCN(C(c2ccccc2)c2ccccc2)CC1	SUMO1-SIM PPI 44
Cc1ccc(NC(=O)C2CCCN2C(=O)c2cccs2)c(C)c1 (stereo not given)	none
CC(=O)Nc1ccc(S(=O)(=O)Nc2cccc(-n3cnnn3)c2)cc1	none
COc1ccc(-n2c(C)cc(-c3csc(N)n3)c2C)cc1	NadD inh 33
COc1ccc(NC(=O)c2cccc(Oc3ccc([N+](=O)[O-])cc3Cl)c2)cc1	none
CCN1CCN(Cc2c3ccccc3cc3ccccc23)CC1	none
CC(C)c1ccc(S(=O)(=O)/N=C2\C=C(NS(=O)(=O)c3ccccc3)C(=O)c3ccccc32)cc1	NadD inh 41
CC1CCCN(C(=O)c2ccc3c(=O)n4nc(Nc5ccccc5)sc4nc3c2)C1 (stereo not given)	none (no result: Scp1 inh)
COc1ccc(Cl)cc1Nc1nnc(-c2ccncc2)s1	Scp1 inh 90, SUMO1-SIM PPI 96, STEP block 83
CC1=NN(c2ccc(C)cc2)C(=O)/C1=C/c1ccc(-c2cc([N+](=O)[O-])ccc2O)o1	SUMO1-SIM PPI 80
CC1=NN(c2ccccc2)C(=O)/C1=C/c1ccc(-c2ccc(C)c(C(=O)O)c2)o1	none (no result: DNMT1 inh, SUMO1-SIM PPI, STEP block, NadD inh, LMPTP inh)
Cc1ccc(-n2ncc3c(=O)[nH]c(SCC(=O)N4CCC(C)CC4)nc32)cc1C	SUMO1-SIM PPI 41
N#C/C(=C/c1ccc(N2CCCC2)c([N+](=O)[O-])c1)c1nc2ccccc2[nH]1	NadD inh 36
c1cc2c3c(cccc3c1)NC1(CCC3(CC1)Nc1cccc4cccc(c14)N3)N2	NadD inh 51
